Screening results deposited in PubChem BioAssay by several laboratories.
ROMK primary: human ROMK K+ channel modulation, primary screen | B-score at 10 µM | Tet-inducible ROMK, thallium flux fluorescence; actives lie on both sides | AID 1918 | hit rate 2% among 130,000 | P48048;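 active = signal ratio slope over the read window, or its plate-corrected B-score, at least 3 SD from the plate mean, either direction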;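 note: B-score of the F/F0 ratio slope over 7 to 12 s after thallium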
bCat nuc transl: modulators of beta-catenin nuclear translocation. HeLa beta-catenin nuclear translocation, immunofluorescence imaging. nuclear translocation activity, % at 5 µM. hit rate 0.3% among 190,000. AID 1665;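 active = nuclear translocation activity above 50% at 5 µM, with a well cell count of 50 or more; inconclusive = wells under 50 cells across six images, flagged as toxic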;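 note: per-cell ratio of nuclear to cytoplasmic median beta-catenin stain intensity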
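Read-out: Nuclear/cytoplasmic beta-catenin signal ratio, % activation | Assay system: Human HeLa cell line | Times: 24 h compound exposure at 37°C, 5% CO2 | Signal: Fluorescence imaging of beta-catenin antibody stain plus DAPI | Dosing: 5 µM primary, 0.02–20 µM confirmation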
Redox H2O2 prof: compounds producing H2O2 with reducing agent – biochemical, NIH compound library profiling, artefact control for MLSCN library redox annotation, primary screen; AID 878; hit rate 0.03% among 200,000; DTT-dependent redox cycling H2O2, phenol red/HRP absorbance; 100% = 100 µM peroxide control, 0% = buffer; activation, % at 10 µM;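 active = activation of at least 50% relative to the plate's high and low controls in the primary single-dose screen; inactive = activation below 50%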;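 note: compound incubated with DTT at 0.8 mM final as the reducing agent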
MT stabilize HCS: stabilizes microtubules in HeLa cells | HeLa tubulin immunostaining HCS, 24 h; share of cells brighter than vehicle mean+2SD | AID 2205 | hit rate 0.83% among 200,000 | % tubulin-high responders, % at 10 µM;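 active = plate Z-score above 3 for both tubulin-high and condensed-nucleus cell shares, with cell loss under 80%, at 10 µM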;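 note: anti alpha tubulin signal scored within the nucleus-defined area of each cell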
Cl transport mod: KCC2 (human) Cl- transport modulation; Q9H2X9; KCC2 cells, thallium flux FluoZin-2 fluorescence; B-score of Tl+ flux slope (higher = more flux/activation; lower = inhibition) at 10 µM; hit rate 2.2% among 190,000; AID 1456;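 active = thallium flux slope and its plate-corrected score both differing from the plate sample mean at a set confidence after two filtering rounds, in either direction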;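 note: slope of fluorescence scaled to starting intensity during 10 to 20 s after thallium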
Target sequence (Q9H2X9 whole entry, looked up): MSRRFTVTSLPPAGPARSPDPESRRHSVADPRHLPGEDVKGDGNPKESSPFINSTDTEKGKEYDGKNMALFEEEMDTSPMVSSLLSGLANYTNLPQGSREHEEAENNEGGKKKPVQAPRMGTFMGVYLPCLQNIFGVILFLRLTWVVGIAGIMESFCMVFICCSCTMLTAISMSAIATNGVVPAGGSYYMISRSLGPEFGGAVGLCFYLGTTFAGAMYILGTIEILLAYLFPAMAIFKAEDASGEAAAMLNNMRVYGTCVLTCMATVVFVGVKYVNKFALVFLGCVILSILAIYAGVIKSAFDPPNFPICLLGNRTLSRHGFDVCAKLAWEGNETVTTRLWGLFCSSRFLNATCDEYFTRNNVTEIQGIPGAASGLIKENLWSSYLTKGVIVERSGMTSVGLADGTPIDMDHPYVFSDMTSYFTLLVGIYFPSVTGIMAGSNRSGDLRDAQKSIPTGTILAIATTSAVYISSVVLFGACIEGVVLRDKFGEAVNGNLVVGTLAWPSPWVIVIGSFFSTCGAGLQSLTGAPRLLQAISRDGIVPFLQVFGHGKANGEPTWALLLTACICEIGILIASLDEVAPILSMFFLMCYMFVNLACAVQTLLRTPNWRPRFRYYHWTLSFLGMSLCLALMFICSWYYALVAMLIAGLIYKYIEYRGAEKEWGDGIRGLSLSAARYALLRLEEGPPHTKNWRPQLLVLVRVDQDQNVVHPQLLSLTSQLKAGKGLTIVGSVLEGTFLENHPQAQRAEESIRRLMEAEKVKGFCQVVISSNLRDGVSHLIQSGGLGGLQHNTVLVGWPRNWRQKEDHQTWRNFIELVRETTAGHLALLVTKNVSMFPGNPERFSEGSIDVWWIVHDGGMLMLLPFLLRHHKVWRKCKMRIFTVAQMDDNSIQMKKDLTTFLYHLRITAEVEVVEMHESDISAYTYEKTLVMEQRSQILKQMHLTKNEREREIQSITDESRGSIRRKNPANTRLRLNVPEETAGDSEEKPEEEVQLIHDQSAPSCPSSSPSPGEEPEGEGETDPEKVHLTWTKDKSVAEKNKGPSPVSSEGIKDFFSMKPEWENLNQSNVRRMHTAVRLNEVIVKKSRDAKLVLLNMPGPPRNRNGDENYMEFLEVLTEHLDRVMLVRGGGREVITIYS
KCC2 sec1: confirmation of human KCC2 transport modulators; hit rate 15% among 3,700; shares compounds with Cl transport mod; AID 1713; HEK293-KCC2, thallium flux, FluoZin2 fluorescence; active compounds read high; normalised thallium flux (F/F0 slope) at 10 µM;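 active = thallium flux slope above the same plate's solvent-only control mean plus 3 SD; inconclusive = the two replicate wells disagree; inactive = no significant difference from solvent-only control wells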
KCC2 bumet counter: bumetanide-insensitive thallium flux in KCC2 cells with ouabain, counter-screen; shares compounds with Cl transport mod; HEK293-KCC2 + bumetanide/ouabain, thallium flux FluoZin2; active compounds read high; normalized thallium flux at 10 µM; hit rate 49% among 3,700;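 active = thallium entry rate above the same plate's blocked-transporter control wells by more than 3 SD; inconclusive = the two repeat wells disagree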;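 note: raw slope of fluorescence over initial fluorescence between 10 and 20 s after thallium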
KCC2 secondary2: KCC2 (human) modulation, second secondary assay | shares compounds with Cl transport mod | HEK293-KCC2, thallium flux FluoZin2 fluorescence; actives lie on both sides; F/F0 rise rate, 10–20 s post-thallium | normalized thallium flux at 10 µM | hit rate 23% among 3,700 | AID 1715;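 active = thallium flux slope more than 3 SD above or below the plate's solvent-only control mean, mostly below; inconclusive = the two repeat wells disagreed; inactive = no significant shift from solvent-only controls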
HEK counter1: parental HEK flux effect, counter-screen | shares compounds with Cl transport mod | HEK293 parental cells, thallium flux FluoZin2, ouabain; baseline-ratio fluorescence slope, 10–20 s after thallium | thallium flux rate (normalised fluorescence) at 10 µM | hit rate 46% among 3,700 | AID 1716;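 active = thallium flux rate significantly above the same plate's solvent-only control wells, beyond their mean plus 3 SD; inconclusive = the two replicate wells gave conflicting results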
KCC2 retest ouab: confirmation of human KCC2 modulators with ouabain; hit rate 48% among 3,700; shares compounds with Cl transport mod; AID 1717; HEK293-KCC2, thallium flux FluoZin2 fluorescence; bidirectional: low = inhibitor, high = activator; raw Tl+ flux slope (below DMSO = inhibition, above = activation) at 10 µM;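 active = thallium flux slope beyond 3 SD from same-plate DMSO control mean in most replicates, usually higher, sometimes lower; inconclusive = repeat tests gave conflicting results; inactive = no significant difference from controls in most replicates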;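 note: slope of initial-normalized fluorescence between seconds 10 and 20 after thallium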
HEK293 Tl flux2: parental HEK flux effect, counter-screen 2; HEK293 parental, thallium flux FluoZin-2 fluorescence slope; hit rate 33% among 3,700; AID 1718; shares compounds with Cl transport mod; thallium flux slope at 10 µM;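 active = thallium flux slope above the same plate's solvent-control mean plus 3 SD in both duplicate wells; inconclusive = duplicate wells that disagreed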;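 note: run without ouabain in cells lacking the KCC2 cotransporter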
Of the large screens only hits and unclear results are named; the others gave an inactive call (follow-up assays come after a bar, where shown). The list is not random: actives were taken first. Their share in the collection is about 3.7%.

CC(C)c1cc(N=NC(N)=O)cc(C(C)C)c1O	none
O=C1CC(C(=O)Nc2cc(Cl)ccc2Cl)n2ncnc2N1 (stereo not drawn)	none
Cc1ccc(C)c2sc(NC(=O)c3nc4ccccc4s3)nc12	Cl transport mod 60.1 | KCC2 sec1 0.0138 | KCC2 bumet counter 0.033 | KCC2 secondary2 inactive | HEK counter1 0.0595 | KCC2 retest ouab 0.0364 | HEK293 Tl flux2 0.0154
O=C(Cn1cnc2c(nnn2Cc2ccccc2)c1=O)c1ccc(Cl)cc1	Cl transport mod -4.1 (no result: ROMK primary) | KCC2 sec1 inactive | KCC2 bumet counter inconclusive | KCC2 secondary2 inconclusive | HEK counter1 inactive | KCC2 retest ouab 0.018 | HEK293 Tl flux2 inactive
Brc1cccc(-c2cnc3n2CCCCC3)c1	none (no result: bCat nuc transl, Cl transport mod) | KCC2 sec1 inactive | KCC2 bumet counter inactive | KCC2 secondary2 inactive | HEK counter1 inactive | KCC2 retest ouab inactive | HEK293 Tl flux2 inactive
C=CCn1c(COc2ccccc2F)nnc1SCC(=O)Nc1cc2oc3ccccc3c2cc1OC	none
CSc1nc2sc3c(c2c(=O)n1C1CCCCC1)CCN(C)C3	none | KCC2 sec1 inactive | KCC2 bumet counter inactive | KCC2 secondary2 inactive | HEK counter1 inactive | KCC2 retest ouab inactive | HEK293 Tl flux2 inactive
CCCn1nc(C(=O)N2CCc3ccccc3C2)c2ccccc2c1=O	none (no result: ROMK primary, Cl transport mod)
Cc1ccc(C)c(/C=C/C(=O)c2ccccc(=O)c2O)c1	Cl transport mod 40 | KCC2 sec1 inactive | KCC2 bumet counter 0.067 | KCC2 secondary2 0.061 | HEK counter1 0.062 | KCC2 retest ouab 0.062 | HEK293 Tl flux2 0.051
COc1ccc(/C(=C/Nc2cccc(Br)c2)C(C)=O)cc1OC	none
COc1ccc(C)cc1S(=O)(=O)Nc1cc(Cl)ccc1Cl	Cl transport mod 9 | KCC2 sec1 inactive | KCC2 bumet counter 0.013 | KCC2 secondary2 inactive | HEK counter1 0.012 | KCC2 retest ouab inactive | HEK293 Tl flux2 0.013
Cc1ccc(C(C[N+](=O)[O-])Sc2ccc(N)cc2)cc1 (stereo not drawn)	none (no result: ROMK primary, Redox H2O2 prof, MT stabilize HCS, Cl transport mod)
COc1ccc(CCNc2cc(N3CCN(C(=O)c4ccc(C)cc4)CC3)ccc2[N+](=O)[O-])cc1OC	none
O=[N+]([O-])c1cccc(NC2=NCCC2)c1	none
O=C(CSc1cccc2cccnc12)Nc1ccc(S(=O)(=O)N2CCOCC2)cc1	Cl transport mod 9.6 (no result: ROMK primary, Redox H2O2 prof, MT stabilize HCS) | KCC2 sec1 inactive | KCC2 bumet counter 0.02 | KCC2 secondary2 inactive | HEK counter1 0.016 | KCC2 retest ouab inconclusive | HEK293 Tl flux2 0.013
Cc1ccc2c(Cl)cc(Cl)c(OCC(=O)Nc3cccc(S(=O)(=O)N(C)C)c3)c2n1	Cl transport mod 7.87 (no result: ROMK primary) | KCC2 sec1 inactive | KCC2 bumet counter 0.0187 | KCC2 secondary2 inactive | HEK counter1 0.0143 | KCC2 retest ouab 0.03 | HEK293 Tl flux2 inconclusive
CC(C)Cn1c(=O)c(C(=O)NCc2ccccn2)c(O)c2ccccc21	none
C=CCNC(=O)NC(=O)CSc1nc2cc([N+](=O)[O-])ccc2n1-c1cccc(C(F)(F)F)c1	Cl transport mod 7.6 | KCC2 sec1 inactive | KCC2 bumet counter 0.014 | KCC2 secondary2 inactive | HEK counter1 0.011 | KCC2 retest ouab inconclusive | HEK293 Tl flux2 inactive
C=CCN(CC=C)C(=S)NC(=O)/C=C/c1ccccc1	Cl transport mod 8.9 | KCC2 sec1 inactive | KCC2 bumet counter 0.023 | KCC2 secondary2 inactive | HEK counter1 0.02 | KCC2 retest ouab 0.029 | HEK293 Tl flux2 0.02
CCn1c(=O)cc(SCC(=O)NCc2cccnc2)c2ccccc21	none (no result: Cl transport mod)
Cc1cc(Cl)c2cc3ccccc3cc2n1	none (no result: ROMK primary, Redox H2O2 prof, MT stabilize HCS)
CCOC(=O)c1cnc(SC)nc1Sc1ccccc1	none (no result: Cl transport mod) | KCC2 sec1 inactive | KCC2 bumet counter inactive | KCC2 secondary2 inactive | HEK counter1 inactive | KCC2 retest ouab inactive | HEK293 Tl flux2 inactive
O=C(CNC(=O)C12CC3CC(CC(C3)C1)C2)N/N=C\c1ccccn1	none
C=CCn1c(Cc2cccs2)nnc1SCC(=O)c1ccc(F)cc1	Cl transport mod -4.07 (no result: ROMK primary) | KCC2 sec1 inactive | KCC2 bumet counter inactive | KCC2 secondary2 inactive | HEK counter1 inactive | KCC2 retest ouab 0.0149 | HEK293 Tl flux2 inactive
C=C1C(=O)[C@@]23[C@H](O)C[C@@H]4C(C)(C)CC[C@H](O)[C@]4(C)[C@@H]2C[C@H](O)[C@@H]1[C@H]3O	none (no result: bCat nuc transl)
O=C(/C=C/c1cccc([N+](=O)[O-])c1)Nc1cccc(NC(=O)c2cccs2)c1	Cl transport mod -4.6 (no result: ROMK primary) | KCC2 sec1 inactive | KCC2 bumet counter inconclusive | KCC2 secondary2 0.025 | HEK counter1 inactive | KCC2 retest ouab 0.015 | HEK293 Tl flux2 inactive
COc1cccc(NC(=S)NN=C2CCC(C(C)(C)C)CC2)c1 (stereo not drawn)	Cl transport mod 4.87 | KCC2 sec1 inactive | KCC2 bumet counter 0.00905 | KCC2 secondary2 inactive | HEK counter1 0.0123 | KCC2 retest ouab inactive | HEK293 Tl flux2 inactive
COC(=O)c1ccc(NC(=O)COC(=O)c2cccc3c(=O)c(C)c(-c4ccccc4)oc23)cc1	none (no result: ROMK primary)
CC(C)CN1C=C2C(=O)C(C)(OC(=O)CCc3ccccc3)C(=O)C=C2C=C1c1ccc(C#N)cc1 (stereo not drawn)	Cl transport mod 3.1 (no result: ROMK primary, Redox H2O2 prof, MT stabilize HCS) | KCC2 sec1 inactive | KCC2 bumet counter inactive | KCC2 secondary2 inactive | HEK counter1 inactive | KCC2 retest ouab inactive | HEK293 Tl flux2 inconclusive
COc1ccc(N(CC(=O)N2CCC(Cc3ccccc3)CC2)S(C)(=O)=O)cc1	Cl transport mod -5 | KCC2 sec1 inactive | KCC2 bumet counter inactive | KCC2 secondary2 inconclusive | HEK counter1 0.0061 | KCC2 retest ouab 0.015 | HEK293 Tl flux2 inactive
CCN1CCN(C(c2ccccc2)c2nnnn2Cc2ccccc2)CC1 (stereo not drawn)	Cl transport mod -4.9 | KCC2 sec1 inactive | KCC2 bumet counter inactive | KCC2 secondary2 inactive | HEK counter1 inactive | KCC2 retest ouab inactive | HEK293 Tl flux2 inactive
CCOC(=O)C(=CNc1cscc1S(=O)(=O)C(C)C)C(=O)OCC	none (no result: ROMK primary, Redox H2O2 prof, MT stabilize HCS)
O=C(NC(=S)Nc1cccc(C(F)(F)F)c1)c1ccc2nonc2c1	Cl transport mod 52.3 (no result: ROMK primary, Redox H2O2 prof, MT stabilize HCS) | KCC2 sec1 0.0238 | KCC2 bumet counter 0.121 | KCC2 secondary2 inconclusive | HEK counter1 0.041 | KCC2 retest ouab 0.0628 | HEK293 Tl flux2 0.0152
Cc1cccc(N2C(=O)C(Cc3ccccc3)NC2=S)c1 (stereo not drawn)	none (no result: ROMK primary)
Cc1ccnc(NS(=O)(=O)c2ccc(NC(=O)c3ccc(S(=O)(=O)N4CC(C)OC(C)C4)cc3)cc2)n1 (stereo not drawn)	none
